Reference: ChEMBL document CHEMBL3352173, “Optimization of pyrrolamide topoisomerase II inhibitors toward identification of an antibacterial clinical candidate (AZD5099)” (J Med Chem, 2014)
Converted amounts (≈) assume the structure as drawn.

What was measured:
[1] = target: T1, ATP-binding cassette sub-family C member 2 (Rattus norvegicus, UniProt Q63120); test: Stimulation of ATPase activity of rat Mrp2 assessed as inorganic phosphate
[2] = Clearance in rat at 10 mg/kg, iv; assay type: ADME, organism-based; parameters: dose 10 mg/kg, route intravenous; conditions: in vivo
[3] = Percentage unbound in mouse plasma; assay type: ADME, cell-free
[4] = Solubility of the compound; assay type: physicochemical
[5] = target: DNA gyrase subunit B (Staphylococcus aureus, UniProt P0A0K8); test: Inhibition of ATPase activity of Staphylococcus aureus GyrB
Method in brief: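 IC50 was determined against S. aureus GyrB in the routine screening assay. The enzyme concentration limits resolution below 10 nM.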

[6] = Clearance in Wistar rat at 10 mg/kg, iv; assay type: ADME, organism-based; parameters: dose 10 mg/kg, route intravenous; conditions: in vivo
[7] = Dissociation constant, pKa of the compound; assay type: physicochemical
[8] = Bioavailability in CD1 mouse at 10 mg/kg, […]; assay type: ADME, organism-based; conditions: in vivo
[9] = Percentage unbound in rat plasma; assay type: ADME, cell-free
[10] = Ratio of MIC for methicillin, quinolone-resistant Staphylococcus aureus to fraction unbound in human plasma; assay type: ADME
[11] = system: Escherichia coli; test: Antimicrobial activity against Escherichia coli tolC- by broth microdilution/CLSI method; assay type: functional
[12] = system: Moraxella catarrhalis; test: Antimicrobial activity against Moraxella catarrhalis by broth microdilution/CLSI method; assay type: functional
[13] = Bioavailability in Wistar rat at 10 mg/kg, […]; assay type: ADME, organism-based; conditions: in vivo
[14] = Clearance in CD1 mouse at 10 mg/kg, iv; assay type: ADME, organism-based; parameters: dose 10 mg/kg, route intravenous; conditions: in vivo
[15] = Percentage unbound in human plasma; assay type: ADME, cell-free
[16] = system: Staphylococcus aureus; test: Antimicrobial activity against methicillin, quinolone-resistant Staphylococcus aureus by broth microdilution/CLSI method; assay type: functional
[17] = Bioavailability in dog at 10 mg/kg, iv; assay type: ADME, organism-based, Canis lupus familiaris; conditions: plasma
[18] = target: T1, ATP-binding cassette sub-family C member 2; test: Inhibition of ATPase activity of rat Mrp2 assessed as inorganic phosphate
[19] = system: Streptococcus pneumoniae; test: Antibacterial activity against Streptococcus pneumoniae by broth microdilution/CLSI method; assay type: functional
[20] = system: Escherichia coli; test: Antimicrobial activity against wild-type Escherichia coli Eco523 by broth microdilution/CLSI method; assay type: functional
[21] = Clearance in dog at 10 mg/kg, iv; assay type: ADME, organism-based, Canis lupus familiaris; parameters: dose 10 mg/kg, route intravenous; conditions: plasma
[22] = target: T2, ATP-binding cassette sub-family C member 2 (Homo sapiens, UniProt Q92887); test: Stimulation of ATPase activity of human MRP2 assessed as inorganic phosphate
[23] = system: Staphylococcus aureus; test: Antimicrobial activity against methicillin-sensitive Staphylococcus aureus by broth microdilution/CLSI method; assay type: functional
[24] = system: Streptococcus pyogenes; test: Antimicrobial activity against Streptococcus pyogenes by broth microdilution/CLSI method; assay type: functional
[25] = Octanol-phosphate buffer distribution coefficient, log D of the compound at pH 7.4 by shake flask method; assay type: physicochemical
[26] = Clearance in TR-negative Wistar rat at 10 mg/kg, iv; assay type: ADME, organism-based; parameters: dose 10 mg/kg, route intravenous; conditions: in vivo
[27] = Percentage unbound in dog plasma; assay type: ADME, cell-free, Canis lupus familiaris
[28] = target: T2, ATP-binding cassette sub-family C member 2; test: Inhibition of ATPase activity of human MRP2 assessed as inorganic phosphate
[29] = system: Haemophilus influenzae; test: Antimicrobial activity against Haemophilus influenzae by broth microdilution/CLSI method; assay type: functional
[30] = system: Staphylococcus aureus; test: Antimicrobial activity against 2 times drug resistance selected Staphylococcus aureus ARC516-2F by broth microdilution/CLSI method; assay type: functional
[31] = system: Staphylococcus aureus; test: Antimicrobial activity against 2 times drug resistance selected Staphylococcus aureus ARC516-1F by broth microdilution/CLSI method; assay type: functional
[32] = system: Staphylococcus aureus; test: Antimicrobial activity against Staphylococcus aureus ARC516 by broth microdilution/CLSI method; assay type: functional
[33] = system: Enterococcus faecium; test: Antimicrobial activity against Enterococcus faecium by broth microdilution/CLSI method; assay type: functional
[34] = system: Staphylococcus aureus; test: Antimicrobial activity against Staphylococcus aureus by broth microdilution/CLSI method; assay type: functional
[35] = system: Enterococcus faecalis; test: Antimicrobial activity against Enterococcus faecalis by broth microdilution/CLSI method; assay type: functional
[36] = system: Haemophilus influenzae; test: Antimicrobial activity against amoxicillin-resistant Haemophilus influenzae by broth microdilution/CLSI method; assay type: functional
[37] = Escherichia coli, read-out: MIC
[38] = Moraxella catarrhalis, read-out: MIC
[39] = Staphylococcus aureus, read-out: MIC
[40] = Streptococcus pneumoniae, read-out: MIC
[41] = Escherichia coli, Eco523, read-out: MIC
[42] = Haemophilus influenzae, read-out: MIC

T2 sequence (Q92887 whole entry): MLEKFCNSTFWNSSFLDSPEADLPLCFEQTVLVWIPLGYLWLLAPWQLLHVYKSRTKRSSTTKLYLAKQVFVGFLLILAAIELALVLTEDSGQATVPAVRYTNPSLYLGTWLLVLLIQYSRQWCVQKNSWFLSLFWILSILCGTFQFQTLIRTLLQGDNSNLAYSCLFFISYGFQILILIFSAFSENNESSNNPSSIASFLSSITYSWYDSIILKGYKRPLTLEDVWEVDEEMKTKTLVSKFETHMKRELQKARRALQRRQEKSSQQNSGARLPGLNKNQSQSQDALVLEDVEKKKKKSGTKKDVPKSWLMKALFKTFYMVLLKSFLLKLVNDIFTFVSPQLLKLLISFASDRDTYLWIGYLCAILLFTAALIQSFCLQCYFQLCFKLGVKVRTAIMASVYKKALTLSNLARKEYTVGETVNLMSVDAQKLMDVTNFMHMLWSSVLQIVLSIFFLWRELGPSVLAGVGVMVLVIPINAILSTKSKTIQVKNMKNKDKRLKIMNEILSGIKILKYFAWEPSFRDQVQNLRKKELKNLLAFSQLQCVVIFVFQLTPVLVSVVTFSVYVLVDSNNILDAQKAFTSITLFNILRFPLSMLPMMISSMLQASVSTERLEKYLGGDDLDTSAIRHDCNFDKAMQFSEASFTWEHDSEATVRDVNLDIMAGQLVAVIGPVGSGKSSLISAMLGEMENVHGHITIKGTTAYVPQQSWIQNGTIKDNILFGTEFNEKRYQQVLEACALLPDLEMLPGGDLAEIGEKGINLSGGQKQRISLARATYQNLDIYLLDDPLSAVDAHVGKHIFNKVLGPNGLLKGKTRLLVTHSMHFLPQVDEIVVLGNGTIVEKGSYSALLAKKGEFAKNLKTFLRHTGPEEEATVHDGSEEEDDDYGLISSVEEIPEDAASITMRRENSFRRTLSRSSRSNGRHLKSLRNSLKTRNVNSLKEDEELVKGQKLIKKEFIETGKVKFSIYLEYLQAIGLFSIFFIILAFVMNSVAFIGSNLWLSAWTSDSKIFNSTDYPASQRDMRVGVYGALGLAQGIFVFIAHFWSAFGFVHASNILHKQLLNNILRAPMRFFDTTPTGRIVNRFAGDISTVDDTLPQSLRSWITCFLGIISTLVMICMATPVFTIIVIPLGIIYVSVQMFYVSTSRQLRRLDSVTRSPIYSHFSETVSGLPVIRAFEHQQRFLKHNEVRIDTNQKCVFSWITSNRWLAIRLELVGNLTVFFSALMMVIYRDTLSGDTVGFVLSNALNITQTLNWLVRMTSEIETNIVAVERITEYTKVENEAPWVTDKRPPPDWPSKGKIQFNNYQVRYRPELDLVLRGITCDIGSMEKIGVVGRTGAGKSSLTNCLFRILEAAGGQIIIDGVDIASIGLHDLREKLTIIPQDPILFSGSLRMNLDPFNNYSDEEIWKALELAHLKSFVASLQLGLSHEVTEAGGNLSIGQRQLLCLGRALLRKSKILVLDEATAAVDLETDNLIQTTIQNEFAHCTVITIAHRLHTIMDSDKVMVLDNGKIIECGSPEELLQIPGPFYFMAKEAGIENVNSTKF
Sequence of DNA gyrase subunit B (P0A0K8 whole entry): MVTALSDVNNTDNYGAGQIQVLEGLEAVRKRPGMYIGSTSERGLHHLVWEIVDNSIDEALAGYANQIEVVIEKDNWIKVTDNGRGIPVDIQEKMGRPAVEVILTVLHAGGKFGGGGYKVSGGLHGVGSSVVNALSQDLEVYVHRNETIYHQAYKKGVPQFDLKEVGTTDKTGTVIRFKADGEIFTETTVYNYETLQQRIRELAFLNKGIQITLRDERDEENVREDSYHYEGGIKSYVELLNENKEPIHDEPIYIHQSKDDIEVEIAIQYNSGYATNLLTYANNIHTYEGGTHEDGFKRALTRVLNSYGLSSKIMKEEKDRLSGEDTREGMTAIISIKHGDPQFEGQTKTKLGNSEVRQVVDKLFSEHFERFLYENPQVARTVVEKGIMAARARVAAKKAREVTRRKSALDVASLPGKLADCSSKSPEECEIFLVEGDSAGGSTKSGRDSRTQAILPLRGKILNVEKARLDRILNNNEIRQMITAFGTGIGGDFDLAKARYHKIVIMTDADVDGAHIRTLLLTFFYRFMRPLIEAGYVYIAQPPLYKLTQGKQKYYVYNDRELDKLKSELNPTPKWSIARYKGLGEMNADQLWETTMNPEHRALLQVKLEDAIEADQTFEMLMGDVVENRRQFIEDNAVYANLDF
T1 sequence (Q63120 whole entry): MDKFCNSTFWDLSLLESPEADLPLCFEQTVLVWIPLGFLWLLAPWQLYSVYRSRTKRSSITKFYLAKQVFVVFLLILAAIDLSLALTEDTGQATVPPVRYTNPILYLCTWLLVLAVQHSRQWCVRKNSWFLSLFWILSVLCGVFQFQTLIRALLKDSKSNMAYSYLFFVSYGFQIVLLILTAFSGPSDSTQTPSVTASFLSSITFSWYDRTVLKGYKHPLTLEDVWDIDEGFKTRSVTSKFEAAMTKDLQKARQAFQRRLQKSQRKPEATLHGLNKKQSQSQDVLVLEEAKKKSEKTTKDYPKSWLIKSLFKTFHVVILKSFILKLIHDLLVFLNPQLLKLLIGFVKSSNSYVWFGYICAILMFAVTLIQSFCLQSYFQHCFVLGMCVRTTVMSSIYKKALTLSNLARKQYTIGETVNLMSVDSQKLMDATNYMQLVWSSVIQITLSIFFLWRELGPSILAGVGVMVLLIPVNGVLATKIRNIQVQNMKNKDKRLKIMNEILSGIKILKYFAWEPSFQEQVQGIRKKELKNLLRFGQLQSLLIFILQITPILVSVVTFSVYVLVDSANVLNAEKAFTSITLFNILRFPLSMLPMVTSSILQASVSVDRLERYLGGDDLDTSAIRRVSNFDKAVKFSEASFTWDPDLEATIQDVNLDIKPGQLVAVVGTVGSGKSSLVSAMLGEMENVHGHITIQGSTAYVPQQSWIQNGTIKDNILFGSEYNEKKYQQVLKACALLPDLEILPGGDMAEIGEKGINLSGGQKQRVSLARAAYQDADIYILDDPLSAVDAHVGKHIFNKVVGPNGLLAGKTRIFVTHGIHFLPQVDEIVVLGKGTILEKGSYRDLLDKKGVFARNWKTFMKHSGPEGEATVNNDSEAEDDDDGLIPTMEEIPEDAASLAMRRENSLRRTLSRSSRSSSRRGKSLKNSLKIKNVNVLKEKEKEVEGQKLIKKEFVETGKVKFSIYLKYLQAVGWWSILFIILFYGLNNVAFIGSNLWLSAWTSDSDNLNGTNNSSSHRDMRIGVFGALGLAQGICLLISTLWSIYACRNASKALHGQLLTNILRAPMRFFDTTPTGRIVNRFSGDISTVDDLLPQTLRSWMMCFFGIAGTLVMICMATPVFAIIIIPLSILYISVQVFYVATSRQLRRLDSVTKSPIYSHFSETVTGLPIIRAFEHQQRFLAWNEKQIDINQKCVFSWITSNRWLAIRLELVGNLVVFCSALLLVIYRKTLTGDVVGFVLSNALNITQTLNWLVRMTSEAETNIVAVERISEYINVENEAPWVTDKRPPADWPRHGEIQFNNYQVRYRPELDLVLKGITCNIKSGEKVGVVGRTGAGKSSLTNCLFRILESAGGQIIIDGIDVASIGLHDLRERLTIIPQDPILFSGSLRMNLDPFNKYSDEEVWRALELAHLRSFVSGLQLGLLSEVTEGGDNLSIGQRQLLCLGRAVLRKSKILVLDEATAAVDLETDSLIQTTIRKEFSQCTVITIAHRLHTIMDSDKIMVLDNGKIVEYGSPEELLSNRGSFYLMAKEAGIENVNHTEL

Row | Compound | EC50 [1] | clearance [2] | fraction unbound [3] | solubility [4] | IC50 [5] | clearance [6] | pKa [7] | fraction unbound [9] | Ratio [10] | MIC [11, 37] | MIC [12, 38] | bioavailability [13] | clearance [14] | fraction unbound [15] | MIC [16, 39] | bioavailability [17] | IC50 [18] | MIC [19, 40] | clearance [21] | fraction unbound [27] | further results
1 | COCCNC(=O)c1nc(N2CC[C@@H](NC(=O)c3[nH]c(C)c(Cl)c3Cl)[C@@H](OC)C2)sc1C(=O)O | > 200 µM | 9.5 mL/min/kg | 0.0585 | 880 µM (≈ 470 µg/mL) | < 0.01 µM | 2.1 mL/min/kg | 4.4 | 0.038 | 3.3 | 0.62 µg/mL (≈ 1.16 µM) | 0.17 µg/mL (≈ 0.318 µM) | 34% | 57 mL/min/kg | 0.027 | 0.089 µg/mL (≈ 0.167 µM) | 100% | 78 µM | 0.018 µg/mL (≈ 0.0337 µM) | 3 mL/min/kg | 0.082 | bioavailability [8]: 57%; MIC [20, 41]: 24 µg/mL (≈ 44.9 µM); EC50 [22]: > 200 µM; MIC [23, 39]: 0.078 µg/mL (≈ 0.146 µM); MIC [24]: 0.017 µg/mL (≈ 0.0318 µM); logD [25]: 1.2; clearance [26]: 1.5 mL/min/kg; IC50 [28]: 100 µM; MIC [29, 42]: 0.15 µg/mL (≈ 0.281 µM)
2 | CO[C@H]1CN(c2ncc(C(=O)O)s2)CC[C@H]1NC(=O)c1[nH]c(C)c(Cl)c1Cl | 38 µM | 52 mL/min/kg | – | – | < 0.01 µM | 34 mL/min/kg | 3.6 | – | 7 | – | – | 6.7% | 99 mL/min/kg | 0.071 | – | – | > 200 µM | – | 26 mL/min/kg | 0.22 | MIC [11]: 0.18 µg/mL (≈ 0.415 µM); MIC [12]: 0.031 µg/mL (≈ 0.0715 µM); MIC [16]: 0.5 µg/mL (≈ 1.15 µM); MIC [19]: 0.016 µg/mL (≈ 0.0369 µM); MIC [20]: 64 µg/mL (≈ 148 µM); EC50 [22]: 71 µM; MIC [23]: 0.32 µg/mL (≈ 0.738 µM); clearance [26]: 9.1 mL/min/kg; IC50 [28]: > 200 µM; MIC [29]: 0.18 µg/mL (≈ 0.415 µM)
3 | CC(=O)NC[C@H]1CN(c2ccc(N3CCOCC3)c(F)c2)C(=O)O1 [LINEZOLID] | – | – | – | – | – | – | – | – | – | – | – | – | – | – | – | – | – | – | – | – | MIC [30]: 0.5 µg/mL (≈ 1.48 µM); MIC [31]: 1 µg/mL (≈ 2.96 µM); MIC [32]: 1 µg/mL (≈ 2.96 µM)
4 | CC[C@H]1OC(=O)[C@H](C)[C@@H](O[C@H]2C[C@@](C)(OC)[C@@H](O)[C@H](C)O2)[C@H](C)[C@@H](O[C@@H]2O[C@H](C)C[C@H](N(C)C)[C@H]2O)[C@](C)(O)C[C@@H](C)CN(C)[C@H](C)[C@@H](O)[C@]1(C)O [AZITHROMYCIN] | – | – | – | – | – | – | – | – | – | – | – | – | – | – | – | – | – | – | – | – | MIC90 [33]: > 128 µg/mL; MIC90 [34]: > 128 µg/mL; MIC90 [35]: > 128 µg/mL; MIC90 [36]: 2 µg/mL (≈ 2.67 µM); MIC90 ([29]; Haemophilus influenzae): 2 µg/mL (≈ 2.67 µM)
5 | CO[C@H]1CN(c2nc(-c3cnccn3)c(C(=O)O)s2)CC[C@H]1NC(=O)c1[nH]c(C)c(Cl)c1Cl | – | 2.7 mL/min/kg | 0.074 | 540 µM (≈ 276 µg/mL) | < 0.01 µM | – | 5.4 | 0.0715 | 0.46 | 0.5 µg/mL (≈ 0.978 µM) | 0.008 µg/mL (≈ 0.0156 µM) | – | – | 0.039 | 0.018 µg/mL (≈ 0.0352 µM) | 18% | – | 0.007 µg/mL (≈ 0.0137 µM) | 0.73 mL/min/kg | 0.13 | MIC [20, 41]: > 8 µg/mL; MIC [23, 39]: 0.031 µg/mL (≈ 0.0606 µM); MIC [24]: 0.01 µg/mL (≈ 0.0196 µM); logD [25]: 1.2; MIC [29, 42]: 0.13 µg/mL (≈ 0.254 µM)
